The results in this text go back to paper PMC4159095 (Journal of medicinal chemistry, 2013).

Experiment [1] relates to IL-3-induced activation of Erk, Akt, Jak2, and Stat5. Kind of experiment: IL-3 signaling in Ba/F3 cells, immunoblotting. It is filed as cell-based. Summed up: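 Ba/F3 cells were starved overnight in serum- and cytokine-free RPMI 1640, pretreated for 3 h with test compound (20 μM for the time course, graded concentrations for dose response), then stimulated with IL-3 (1.0 ng/mL) for set times or 10 min. RIPA lysates (50 μg protein) were run on 10% SDS-PAGE and immunoblotted for p-Erk, p-Akt, p-Jak2 and p-Stat5 with ECL detection. Blots were reprobed for total proteins; three repeats.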

For experiment [2], the system named is PTPN11E76K/+ mouse embryonic fibroblasts. Kind of experiment: MEF cell growth. It is filed as cell-based. The following applies: Cryptotanshinone 20 μM.
Experiment [3] deals with H661 human lung cancer cells (PTPN11 N58S). The experiment can be described thus: Cell proliferation assay. The note with it: 48 hours. It is filed as cell-based.
For the next experiment, the system named is SHP2. Kind of experiment: Reversibility test by extensive washing of the enzyme-inhibitor complex. It is filed as biochemical.
Experiment [4] has as its system U937 human lymphoma cells (PTPN11 G60R). The experiment can be described thus: Cell proliferation assay. It is filed as cell-based. The note with it: 48 hours.
The subject of a further experiment is U937 cells. The experiment can be described thus: Apoptosis, Annexin V staining, FACS. It is filed as cell-based, human. The following applies: 24 hours.
In experiment [5] the test system is JMML cells (PTPN11E76K/+). The experiment can be described thus: Total cell number in GM-CSF-containing medium. It is filed as cell-based, human.
Experiment [6] concerns myeloid blasts from JMML patients with the PTPN11E76K/+ mutation. Kind of experiment: Colony-forming unit assay, GM-CSF. It is filed as cell-based, human. The note with it: GM-CSF 1.0 ng/mL, 14 days. Summed up: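 Bone marrow cells or splenocytes from JMML patients carrying PTPN11E76K/+ were plated at 5×10^4 cells/mL in 0.9% methylcellulose IMDM with 30% FBS, glutamine (10^-4 M), β-mercaptoethanol (3.3×10^-5 M) and GM-CSF (1.0 ng/mL), plus test compound at varying doses or matching DMSO. After 14 days at 37°C in 5% CO2, CFU-GM and CFU-M colonies were counted and normalized to DMSO-treated cells. Three patient samples were run in triplicate.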

In experiment [7] the test system is myeloid progenitors from PTPN11E76K/+ mice. Kind of experiment: Colony-forming unit assay, GM-CSF. It is filed as cell-based, mouse. The following applies: GM-CSF 1.0 ng/mL, 7 days. Summed up: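 Bone marrow from PTPN11E76K/+/Mx1-Cre+ and PTPN11+/+/Mx1-Cre+ mice was plated at 5×10^4 cells/mL in 0.9% methylcellulose IMDM with 30% FBS, glutamine, β-mercaptoethanol and GM-CSF (1.0 ng/mL), with test compound at varying doses or DMSO. CFU-GM and CFU-M colonies were counted after 7 days at 37°C in 5% CO2 and normalized to colonies from DMSO-treated WT cells. Triplicates, two independent experiments.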

Another experiment concerns SHP2 PTP domain. The experiment can be described thus: Fluorescence titration. It is filed as binding. The following applies: increasing compound concentrations. A digest of the protocol:
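Intrinsic tryptophan fluorescence of the GST-fused SHP2 PTP domain (purified), diluted in 20 mM Tris-HCl pH 7.5. Protein level is held constant while test compound is raised stepwise. Spectra are recorded on a luminescence spectrometer, and fluorescence is plotted against log compound concentration (M). The experiment was repeated twice; data are mean±S.E.M. of triplicates.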

The subject of another experiment is Hela cells. The experiment can be described thus: HeLa cell growth after control or SHP2 siRNA. It is filed as cell-based. The note with it: 24 hours treatment. Summed up:
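HeLa cells were transfected with control or SHP2 siRNA (400 pmoles/8.0×10^5 cells). After 48 h they were exposed to test compound at graded concentrations or DMSO, and cell numbers were determined 24 h later. Treated knockdown and control cells were each normalized to their untreated counterparts. Knockdown was confirmed by anti-SHP2 immunoblot with β-actin as loading control. Triplicates; three experiments.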

Another experiment has as its system GST-SHP2 PTP. The experiment can be described thus: Enzymatic kinetic analyses. It is filed as biochemical. The following applies: Cryptotanshinone 25 μM.
The test system of experiment [8] is WT mouse embryonic fibroblasts. The experiment can be described thus: MEF cell growth. The following applies: Cryptotanshinone 20 μM. It is filed as cell-based.
The subject of the next experiment is H661 cells. Kind of experiment: Cell cycle analysis. It is filed as cell-based, human.
The target of experiment [9] is T1, SHP2 PTP domain (GST-SHP2 PTP) (Homo sapiens, UniProt Q06124).
T1 sequence (Q06124 247-517 limits assumed): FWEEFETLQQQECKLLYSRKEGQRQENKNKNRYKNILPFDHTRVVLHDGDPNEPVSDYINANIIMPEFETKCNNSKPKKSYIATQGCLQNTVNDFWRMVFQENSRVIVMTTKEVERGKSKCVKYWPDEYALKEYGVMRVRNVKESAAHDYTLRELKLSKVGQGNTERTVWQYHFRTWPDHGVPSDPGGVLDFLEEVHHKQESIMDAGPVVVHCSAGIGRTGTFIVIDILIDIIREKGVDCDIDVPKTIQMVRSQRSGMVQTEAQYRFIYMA
It is filed as biochemical. The note with it: phospho-EGFR peptide substrate. A digest of the protocol: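 In-house purified GST-SHP2 PTP domain (0.5 μg) was preincubated with test compound at various concentrations for 30 min at room temperature. Buffer: 25 mM Tris-HCl pH 7.4, 50 mM NaCl, 5 mM DTT, 2.5 mM EDTA. EGFR pTyr peptide (DADEpYLIPQQG) was added to 0.2 mM final, then 30°C for 30 min. Released phosphate was detected with Malachite Green, reading OD620 after 10 min.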

For a further experiment, the system named is SHP1. The experiment can be described thus: In vitro phosphatase activity assay, phospho-EGFR peptide substrate. It is filed as biochemical.

Turning to `C[C@H]1COC2=C1C(=O)C(=O)c1c2ccc2c1CCCC2(C)C` [Cryptotanshinone], the “tyrosine-phosphorylation of Gab2 and Gab2-SHP2 interaction” value in [1] is listed as “markedly decreased”. Further, the “IL-3-induced activation of Erk, Akt, Jak2, and Stat5 (phosphorylation levels)” value in [1] (3 hours pretreatment, IL-3 1.0 ng/mL) was “greatly suppressed”. In [2], the “cell growth of PTPN11E76K/+ MEFs” value is “decreased cell growth” and the “sensitivity of PTPN11E76K/+ MEFs relative to WT” value is “more sensitive”. In [3], the “cell proliferation of H661 cells” value is “decreased cell proliferation in a dose-dependent manner”. For the same compound, the “reversibility of SHP2 inhibition” value in the experiment with SHP2 is reported as “irreversible inhibitor”. For the same compound, the “cell proliferation of U937 cells” value in [4] is recorded as “decreased cell proliferation in a dose-dependent manner”. Also, in the experiment on U937 cells, the “apoptosis in U937 cells” value is listed as “robust induction of apoptosis”. Further, the “total cell number of JMML cells” value in [5] is recorded as “greatly decreased”. Besides, the “colony formation of JMML myeloid blasts” value in experiment [6] was “exquisitely sensitive”. For the same compound, the “colony-forming capabilities of mutant SHP2-expressing progenitors” value in [7] was “significantly reduced”. Also, in the experiment with SHP2 PTP domain, the “quenching of SHP2 fluorescence” value is recorded as “strong quenching of SHP2 fluorescence in a dose-dependent manner”. The “proliferation of control siRNA cells” value in the experiment with Hela cells is on record as “decreased”. The “sensitivity of SHP2-depleted cells” value in the experiment with Hela cells (SHP2 siRNA) is “much less sensitive”. Besides, in the experiment with GST-SHP2 PTP, the “change of Vmax by inhibitor” value is “decreased” and the type of inhibition result is on record as “mixed-type inhibitor”. In addition, the “cell growth of WT MEFs” value in experiment [8] is given as “decreased cell growth”. Also, the “cell cycle effect in H661 cells” value in the experiment on H661 cells is “G1-S arrest”.

In the case of `Cc1coc2c1C(=O)C(=O)c1c-2ccc2c(C)cccc12` [Tanshinone I], the “SHP2 IC50, fold lower than that of Cryptotanshinone” value (shortened to “SHP2 IC50, fold lower than that”) in [9] is given as 8.75 fold. For the same compound, the “selectivity between SHP2 and SHP1” value in the experiment with SHP1 is “no selectivity between SHP2 and SHP1”.

For the compound `Cc1cccc2c3c(ccc12)C1=C(C(=O)C3=O)[C@@H](C)CO1` [Dihydrotanshinone], the “SHP2 IC50, fold lower than that” value in experiment [9] stood at 5.71 fold. Also, in the experiment on SHP1, the “selectivity between SHP2 and SHP1” value was “no selectivity between SHP2 and SHP1”.

On to `Cc1coc2c1C(=O)C(=O)c1c-2ccc2c1CCCC2(C)C` [Tanshinone IIA], for which the “SHP2 IC50, fold lower than that” value in [9] came out at 8.69 fold. Further, the “selectivity between SHP2 and SHP1” value in the experiment on SHP1 was “no selectivity between SHP2 and SHP1”.
